Screening results deposited in PubChem BioAssay by several laboratories.
STAT3 activator – IL-6 driven STAT3 reporter potentiators, primary screen, U3A cells, luciferase, luminescence, MLSCN library. IL-6 STAT3-luciferase reporter; 100% = signal with IL-6 EC80 alone. activation (% of control), % at 5.6 µM. hit rate 0.91% among 190,000;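 active = activation above the screen-wide mean of compound activation plus 3 SD, cut at about 130% in these data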;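 note: 0% = background luminescence of wells with medium and substrate only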
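Material: STAT1-lacking human U3A cells, STAT3 luciferase reporter | Benchmarks: IL-6-only wells as 100% reference | Probe or stimulus: IL-6 (33 ng/mL) | Timing: Compound 1 h, then IL-6 6 h at 37 °C | Detection: Luminescence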
STAT1 activator – STAT1 signaling activators, primary screen, cell-based, HTS, luciferase reporter | hit rate 2.6% among 200,000 | activation (% of control), % at 5.5 µM | NIH 3T3 STAT1-luciferase reporter, IFN-gamma, luminescence; 100% = IFN-gamma alone, no compound;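 active = activation above the screen-wide mean activation plus 3 SD, cut at about 130% in these data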;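 note: raw ratio to IFN-gamma control signal so 100% means no change and 0% no light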
STAT1 inh – STAT1 signaling inhibitors, primary screen, cell-based, HTS, luciferase reporter; NIH 3T3 STAT1-luciferase reporter, IFN-gamma, luminescence; hit rate 0.35% among 200,000; AID 920, 2007; inhibition, % at 5.5 µM;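 active = inhibition above a set limit, the mean inhibition across all tested compounds plus 3 SD, cut at about 34% in these data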;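 note: 0% = IFN-gamma with DMSO and 100% = IFN-gamma with 300 µM nifuroxazide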
APP 5'UTR act – activators of APP 5'UTR luciferase reporter, primary screen, SH-SY5Y cells; SH-SY5Y APP 5'UTR luciferase reporter, luminescence; zero percent = DMSO vehicle wells; activation, % at 2 µM; hit rate 1% among 190,000; AID 1276, 2008;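 active = activation above a set limit, based on mean plus 3 SD of controls, cut at about 140% in these data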
NF-kB expr up – activators of NF-kB expression in neurons, primary screen, cell-based, HTS | human neuronal cells, NF-kB reporter expression; hits give high values | fold change at 12.5 µM | hit rate 1.6% among 190,000 | AID 1239, 2008; in the data active = fold change above about 3.3
STAT3 blocker – IL-6 driven STAT3 reporter inhibitors, primary screen, U3A cells, luciferase, luminescence, MLSCN library. hit rate 0.89% among 190,000. inhibition, % at 5.5 µM. IL-6 STAT3-luciferase reporter; host cell line lacks STAT1;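 active = inhibition above the mean inhibition across all screened compounds plus 3 SD, cut at about 44% in these data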;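 note: 0% = DMSO only wells and 100% = 100 µM nifuroxazide control wells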
STAT1 activ conf – STAT1 signaling activators, confirmation, cell-based, HTS, luciferase reporter. shares compounds with STAT1 activator. NIH 3T3 STAT1-luciferase reporter, IFN-gamma potentiation, luminescence; 100% = IFN-gamma EC80 alone, no compound. activation (% of control), % at 5.7 µM. hit rate 97% among 1,200. AID 1262, 2008;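 active = activation above a set limit carried over from the earlier primary STAT1 screen, cut at about 140% in these data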;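 note: simple ratio to median IFN-gamma plus DMSO wells so 0% means no light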
NFkB act STAT1ct – NF-kB reporter activators, TNF-alpha stimulated, counter-screen for STAT1 activator project, cell-based, HEK293T, luciferase luminescence; 100% = TNF-alpha with vehicle only; hit rate 43% among 1,200; activation (% of control), % at 5.7 µM; AID 1306, 2008; shares compounds with STAT1 activator;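 active = activation above the mean of solvent-only control wells plus 3 SD, set per campaign, cut at about 130% in these data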;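 note: TNF-alpha given at a submaximal dose yielding about 80% of full reporter signal; values are well signal over median control so 100% means no change and 0% no light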
STAT3 act STAT1c – STAT3 reporter activation by STAT1 hits, confirmation, counter-screen for STAT1 activator project, U3A cells, luciferase, luminescence; shares compounds with STAT1 activator; IL-6; cells lack STAT1; 100 = IL-6 alone, no compound effect; activation (% of control), % at 5.7 µM; hit rate 46% among 1,200;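 active = activation above the solvent-only control well mean plus 3 SD, set per plate batch, cut at about 110% in these data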;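 note: 0% = no luminescence and 100% = median IL-6 plus DMSO wells; higher means more STAT3 reporter activation so hits are non-selective activators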
The depositor's hits bear a star; · = no result given. Most compounds without a hit are left out; they make up all but 5.1% or so of the library.

SMILES | STAT3 activator | STAT1 activator | STAT1 inh | APP 5'UTR act | NF-kB expr up | STAT3 blocker | STAT1 activ conf | NFkB act STAT1ct | STAT3 act STAT1c
CC(=O)N(C)c1nc(N)n(-c2ccccc2)n1 | 101 | 105 | -5 | 8 | 1.2 | 1 | · | · | ·
CC(=O)Nc1cccc(-c2csc(Nc3cc(C)ccn3)n2)c1 | 110 | 152* | -58 | 138* | 2.4 | -4 | 174* | 130 | 115*
Oc1ccc(Nc2nc(NCC3CCCO3)c3ccccc3n2)cc1 (centres undefined) | 89 | 98 | 3 | 15 | 0.49 | 21 | · | · | ·
COc1ccc(OC)c(C(=O)CSc2nnc(-c3ccc(OC)c(OC)c3)o2)c1 | 99 | 102 | -2 | -1 | 1.4 | 4 | · | · | ·
CC(C)(C)c1ccc(C(=O)Nc2ccc(NC(=O)c3ccco3)cc2)cc1 | 98 | 103 | -3 | 10 | 1.4 | 6 | · | · | ·
c1ccc(Cn2c(-c3ccco3)nc3nc4ccccc4nc32)cc1 | 102 | 152* | -58 | 61 | 2.1 | 3 | 158* | 127 | 115*
O=C1OC(c2ccccc2)=C/C1=C/N1CCCCC1 | 111 | 170* | -77 | 65 | 1.3 | -9 | 160* | 119 | 117*
COC(=O)c1cn[nH]c1NC(=S)Nc1ccccc1C | 106 | 151* | -56 | -2 | 1.7 | -2 | 169* | 129 | 117*
Clc1c(-c2ccccc2)nnn1-c1ccccc1 | 110 | 177* | -87 | 153* | 4.8* | -7 | 209* | 137* | 107
O=C(Nc1cccnc1)c1ccc(C(=O)Nc2cccnc2)cc1 | 97 | 100 | -1 | 1 | 0.87 | 6 | · | · | ·
CCOC(=O)/C(C#N)=C/c1cc(C)n(-c2ccccc2)c1C | 77 | 165* | -41 | 153* | 1.2 | 29 | 255* | 115 | 105
COc1ccc(/C=C/C(=O)N2CCCc3ccccc32)cc1 | 98 | 110 | -11 | -3 | 1.2 | 2 | · | · | ·
N#C/C(=N/Nc1ccc([N+](=O)[O-])cc1)C(=N)N1CCCCC1 | 97 | 174* | -81 | 174* | 8.1* | 5 | 249* | 143* | 122*
CCOc1ccc(-n2c(SCC(=O)Nc3cc(OC)c([N+](=O)[O-])cc3C)nc3ccccc32)cc1 | 94 | 95 | 6 | 16 | 0.84 | 8 | · | · | ·
Cc1cc(/C=N/NC(=O)c2nn(C)cc2Cl)c(C)n1-c1cccc(Br)c1 | 109 | 159* | -65 | 4 | 1.5 | -6 | 113 | 108 | 91
Cc1nn(-c2ccc(C(=O)O)cc2)c(N)c1-c1ccccc1 | 109 | 160* | -66 | 125 | 4.9* | -9 | 200* | 140* | 139*
Fc1ccc(-n2nnc(-c3ccnc4ccccc34)n2)cc1 | · | 171* | -74 | 142* | 4.8* | · | 203* | 139* | 117*
CC1CCCCC1NC(=O)CSc1nncn1N (centres undefined) | 95 | 98 | 0 | -9 | 1.1 | 9 | · | · | ·
Cc1cc(C(=O)O)ccc1-n1c(C)cc(/C=C(/C#N)C(=O)Nc2ccccc2)c1C | 100 | 97 | 1 | 26 | 0.96 | 4 | · | · | ·
COC(=O)c1cn(NC(=O)C2CCC(C(C)(C)C)CC2)c(=O)c2ccccc12 (centres undefined) | 97 | 99 | 1 | -2 | 1.1 | 8 | · | · | ·
CC(=O)Nc1ccc(C(=O)OCC(=O)c2cccc([N+](=O)[O-])c2)cc1 | 95 | 88 | 13 | 4 | 1.1 | 5 | · | · | ·
